Test results from ChEMBL document CHEMBL4152279, “Synthesis, cytotoxic evaluation and target identification of thieno[2,3-d]pyrimidine derivatives with a dithiocarbamate side chain at C2 position” (Eur J Med Chem, 2018).
Calls of active or inactive are those of the source. No cut-off for these calls is given here.

Columns and labels:
[1] = tested on: A549; experiment: Cytotoxicity against human A549 cells at 30 uM by MTS assay relative to control; assay type: functional
Summary of the method: (§1)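 MTS read-out (CellTiter 96 AQueous One) of proliferation in A549 or HCT-116 cells grown in DMEM with 10% FBS at 37 °C, 5% CO2. Taxol-resistant A549 cells were exposed for 72 h. Compounds were screened at 30 μM versus vehicle, with ≥50% inhibition counted active. Actives were then tested over a concentration range for IC50. Triplicate wells, three independent experiments, mean ± SD.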

[2] = tested on: HCT-116; experiment: Cytotoxicity against human HCT116 cells at 30 uM by MTS assay relative to control; assay type: functional; summary of the method: as §1
[3] = tested on: HeLa; experiment: Cytotoxicity against human HeLa cells at 30 uM by MTS assay; assay type: functional, cell-based
[4] = tested on: MCF7; experiment: Cytotoxicity against human MCF7 cells at 30 uM by MTS assay; assay type: functional, cell-based
[5] = tested on: MDA-MB-231; experiment: Cytotoxicity against human MDA-MB-231 cells at 30 uM by MTS assay; assay type: functional, cell-based
[6] = tested on: HT-29; experiment: Cytotoxicity against human HT-29 cells at 30 uM by MTS assay; assay type: functional, cell-based
[7] = tested on: A549; experiment: Cytotoxicity against human A549 cells by MTS assay; assay type: functional, cell-based; summary of the method: as §1
[8] = tested on: HCT-116; experiment: Cytotoxicity against human HCT116 cells by MTS assay; assay type: functional, cell-based; summary of the method: as §1
[9] = tested on: A549; experiment: Binding affinity to tubulin alpha in human A549 cells immunoblot based based pull down assay; assay type: cell-based
Summary of the method: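 A549 lysate in NETN buffer incubated with biotin, biotinylated probe or control probe at 4 °C, then streptavidin Dynabeads 1 h at 4 °C. Beads washed six times, bound proteins run on SDS-PAGE and immunoblotted for α-tubulin.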

[10] = species: Sus scrofa; experiment: Binding affinity to porcine tubulin after overnight incubation by streptavidin pull down assay
Summary of the method: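 Purified porcine neuronal tubulin incubated with biotin, biotinylated probe or control probe in NETN buffer at 4 °C. Streptavidin Dynabeads 1 h at 4 °C, six washes, then SDS-PAGE and α-tubulin immunoblot.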

Row | SMILES | Activity [1] | Activity [2] | Activity [3] | Activity [4] | Activity [5] | Activity [6] | IC50 [7] | IC50 [8] | Activity [9] | Activity [10]
1 | COc1cccc(CSC(=S)NCc2nc3sc(C)cc3c(=O)[nH]2)c1 | inactive | inactive | inactive | inactive | inactive | inactive |  |  |  | 
2 | COc1ccccc1CSC(=S)NCc1nc2sc(C)cc2c(=O)[nH]1 | inactive | inactive | inactive | inactive | inactive | inactive |  |  |  | 
3 | Cc1cc2c(=O)[nH]c(CSC(=S)NCc3ccco3)nc2s1 | >=50% | >=50% | inactive | inactive | inactive | inactive | > 30 µM | 29.8 µM |  | 
4 | Cc1cc2c(=O)[nH]c(CNC(=S)SCc3ccc([N+](=O)[O-])cc3)nc2s1 | inactive | inactive | inactive | inactive | inactive | inactive |  |  |  | 
5 | COc1ccccc1CNC(=S)SCc1nc2sc(C)cc2c(=O)[nH]1 | >=50% | >=50% | inactive | inactive | inactive | inactive | 7.01 µM | 18.1 µM |  | 
6 | COc1ccc(CNC(=S)SCc2nc3sc(C)cc3c(=O)[nH]2)cc1 | >=50% | >=50% | inactive | inactive | inactive | inactive | 29.1 µM | 24.5 µM |  | 
7 | Cc1cc2c(=O)[nH]c(CSC(=S)NCc3ccncc3)nc2s1 | >=50% | >=50% | inactive | inactive | inactive | inactive | 7.43 µM | 14.1 µM |  | 
8 | Cc1cc2c(=O)[nH]c(CSC(=S)NCc3ccc(Cl)cc3Cl)nc2s1 | >=50% | >=50% | inactive | inactive | inactive | inactive | 29.5 µM | > 30 µM |  | 
9 | CCOC(=O)c1ccc(CSC(=S)NCc2nc3sc(C)cc3c(=O)[nH]2)cc1 | inactive | inactive | inactive | inactive | inactive | inactive |  |  |  | 
10 | Cc1cc2c(=O)[nH]c(CSC(=S)NCc3ccc(Br)cc3)nc2s1 | >=50% | >=50% | inactive | inactive | inactive | inactive | 21.9 µM | 28.7 µM |  | 
11 | Cc1cc2c(=O)[nH]c(CSC(=S)NCc3ccc4c(c3)OCO4)nc2s1 | >=50% | >=50% | inactive | inactive | inactive | inactive | 14 µM | 24.6 µM |  | 
12 | Cc1cc2c(=O)[nH]c(CSC(=S)NCc3ccc(F)cc3)nc2s1 | >=50% | >=50% | inactive | inactive | inactive | inactive | 18.9 µM | 28.7 µM |  | 
13 | Cc1cc2c(=O)[nH]c(CNC(=S)SCc3ccc(F)cc3F)nc2s1 | inactive | inactive | inactive | inactive | inactive | inactive |  |  |  | 
14 | O=C(O)CCCC[C@@H]1SC[C@@H]2NC(=O)N[C@@H]21 |  |  |  |  |  |  |  |  | inactive | inactive
15 | Cc1cc2c(=O)[nH]c(CN(CCCNC(=O)CCCC[C@@H]3SC[C@@H]4NC(=O)N[C@@H]43)Cc3ccc(C#N)cc3)nc2s1 |  |  |  |  |  |  |  |  | inactive | inactive
16 | Cc1cc2c(=O)[nH]c(CSC(=S)NCc3ccccc3)nc2s1 | >=50% | >=50% | inactive | inactive | inactive | inactive | 29.5 µM | > 30 µM |  | 
